Data published in ChEMBL document CHEMBL1938288, “Discovery, synthesis, and pharmacological evaluation of spiropiperidine hydroxamic acid based derivatives as structurally novel histone deacetylase (HDAC) inhibitors” (J Med Chem, 2011).
The source made the active and inactive calls. No cut-off for these calls is given here.

Assays:
[1] = Plasma clearance in CD1 mouse at 5 mg/kg, iv and 15 mg/kg, po; assay type: ADME, organism-based
How it was run: (§1)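 Single dose to male CD-1 mice, either iv at 5 mg/kg or oral at 15 mg/kg. Plasma pharmacokinetic parameters were calculated from these dosings.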

[2] = biological target: Histone deacetylase; experiment: Inhibition of human HDAC in HeLa cell nuclear extracts using KI-104 Fluor de Lys as substrate by fluorescence assay; assay type: protein assay
How it was run: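 HDAC activity from partially purified HeLa nuclear extracts, using a fluorogenic acetylated histone peptide (Fluor de Lys) as substrate. Replicates n ≥ 2, mean values reported.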

[3] = biological target: Histone deacetylase 1 (Homo sapiens, UniProt Q13547); experiment: Inhibition of HDAC1 using carboxyfluorescein-labeled peptide as substrate after 17 hrs by fluorescence assay
How it was run: (§2)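 Purified HDAC isoforms incubated with compound and 1 μM carboxyfluorescein-labelled peptide for 17 h at 25 °C. Reaction stopped with HEPES/0.08% SDS. Substrate and product separated electrophoretically and read by fluorescence. Run in duplicate. IC50 from 12-point curves by nonlinear regression.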

[4] = Volume of distribution at steady state in CD1 mouse at 5 mg/kg, iv and 15 mg/kg, po; assay type: ADME, organism-based; settings: in vivo, read-out: Vdss; how it was run: as §1
[5] = tested on: A549; experiment: Antiproliferative activity against human A549 cells after 72 hrs by CellTiter-Glo luminescent cell viability assay; assay type: functional, cell-based; settings: A549, 72 h
How it was run: (§3)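 Cells in exponential growth exposed to a range of inhibitor concentrations for 72 h. CellTiter-Glo reagent added, mixed 2 min to lyse cells, luminescence read 10 min later. IC50 derived from the concentration–response. Replicates n ≥ 2, mean shown.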

[6] = Tmax in CD1 mouse at 5 mg/kg, iv and 15 mg/kg, po; assay type: ADME, organism-based; settings: in vivo; how it was run: as §1
[7] = biological target: Histone deacetylase 3 (Homo sapiens, UniProt O15379); experiment: Inhibition of HDAC3 using carboxyfluorescein-labeled peptide as substrate after 17 hrs by fluorescence assay; how it was run: as §2
[8] = tested on: HCT-116; experiment: Cell cycle arrest in human HCT116 cells assessed as accumulation at G0/G1 phase at 1 to 3 uM after 24 hrs by flow cytometry; assay type: functional, cell-based; settings: in the assay text read “G2/M phase” for “G0/G1 phase”
How it was run: (§4)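 HCT-116 cells treated for 24 h at several concentrations. Harvested, fixed in 70% ethanol at -20 °C, RNase treated (1 mg/mL), stained with propidium iodide. DNA content measured by flow cytometry to give phase distribution, including the subG1 population.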

[9] = biological target: Histone deacetylase 4 (Homo sapiens, UniProt P56524); experiment: Inhibition of HDAC4 using carboxyfluorescein-labeled peptide as substrate after 17 hrs by fluorescence assay
How it was run: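 Stopped with HEPES/0.08% SDS. Substrate and product separated electrophoretically, read by green fluorescence. Duplicates. IC50 from 12-point concentration-response curves by nonlinear regression. Run by contract lab.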

[10] = tested on: HCT-116; experiment: Cell cycle arrest in human HCT116 cells assessed as decrease in S phase cells at 0.3 uM after 24 hrs by flow cytometry; assay type: functional, cell-based; how it was run: as §4
[11] = Tmax in mouse; assay type: ADME, organism-based; settings: in vivo
[12] = tested on: HCT-116; experiment: Antitumor activity against human HCT116 cells xenografted in CD1 nude mouse assessed as reduced tumor volume 150 mg/kg, po administered for 5 days/week for 17 days; assay type: functional
How it was run: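 Female CD-1 nude mice bearing subcutaneous flank HCT-116 tumours (5 × 10⁶ cells injected). Dosing began at about 100 mm³ tumour volume. Given orally at 35–150 mg/kg in water with 5% DMSO and 9.5% encapsin, 5 days/week for 17 days. Tumour volume tracked against vehicle controls. T/C = mean relative tumour volume treated / control.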

[13] = Elimination half life in CD1 mouse at 5 mg/kg, iv and 15 mg/kg, po; assay type: ADME, organism-based; settings: in vivo, read-out: beta t1/2 (converted); how it was run: as §1
[14] = Cmax in CD1 mouse at 5 mg/kg, iv; assay type: ADME, organism-based; set-up: dose 5 mg/kg, route intravenous; settings: in vivo; how it was run: as §1
[15] = biological target: Histone deacetylase (Homo sapiens) (UniProt Q13547+O15379+Q9UBN7+Q92769+Q9UQL6+Q8WUI4+Q9BY41+Q96DB2+P56524+Q9UKV0+Q969S8); settings: HCT-116, 0.001 to 10 uM
[16] = biological target: T1, Protein deacetylase HDAC6 (Homo sapiens, UniProt Q9UBN7); experiment: Inhibition of HDAC6 using carboxyfluorescein-labeled peptide as substrate after 17 hrs by fluorescence assay; how it was run: as §2
T1 sequence (Q9UBN7 whole entry): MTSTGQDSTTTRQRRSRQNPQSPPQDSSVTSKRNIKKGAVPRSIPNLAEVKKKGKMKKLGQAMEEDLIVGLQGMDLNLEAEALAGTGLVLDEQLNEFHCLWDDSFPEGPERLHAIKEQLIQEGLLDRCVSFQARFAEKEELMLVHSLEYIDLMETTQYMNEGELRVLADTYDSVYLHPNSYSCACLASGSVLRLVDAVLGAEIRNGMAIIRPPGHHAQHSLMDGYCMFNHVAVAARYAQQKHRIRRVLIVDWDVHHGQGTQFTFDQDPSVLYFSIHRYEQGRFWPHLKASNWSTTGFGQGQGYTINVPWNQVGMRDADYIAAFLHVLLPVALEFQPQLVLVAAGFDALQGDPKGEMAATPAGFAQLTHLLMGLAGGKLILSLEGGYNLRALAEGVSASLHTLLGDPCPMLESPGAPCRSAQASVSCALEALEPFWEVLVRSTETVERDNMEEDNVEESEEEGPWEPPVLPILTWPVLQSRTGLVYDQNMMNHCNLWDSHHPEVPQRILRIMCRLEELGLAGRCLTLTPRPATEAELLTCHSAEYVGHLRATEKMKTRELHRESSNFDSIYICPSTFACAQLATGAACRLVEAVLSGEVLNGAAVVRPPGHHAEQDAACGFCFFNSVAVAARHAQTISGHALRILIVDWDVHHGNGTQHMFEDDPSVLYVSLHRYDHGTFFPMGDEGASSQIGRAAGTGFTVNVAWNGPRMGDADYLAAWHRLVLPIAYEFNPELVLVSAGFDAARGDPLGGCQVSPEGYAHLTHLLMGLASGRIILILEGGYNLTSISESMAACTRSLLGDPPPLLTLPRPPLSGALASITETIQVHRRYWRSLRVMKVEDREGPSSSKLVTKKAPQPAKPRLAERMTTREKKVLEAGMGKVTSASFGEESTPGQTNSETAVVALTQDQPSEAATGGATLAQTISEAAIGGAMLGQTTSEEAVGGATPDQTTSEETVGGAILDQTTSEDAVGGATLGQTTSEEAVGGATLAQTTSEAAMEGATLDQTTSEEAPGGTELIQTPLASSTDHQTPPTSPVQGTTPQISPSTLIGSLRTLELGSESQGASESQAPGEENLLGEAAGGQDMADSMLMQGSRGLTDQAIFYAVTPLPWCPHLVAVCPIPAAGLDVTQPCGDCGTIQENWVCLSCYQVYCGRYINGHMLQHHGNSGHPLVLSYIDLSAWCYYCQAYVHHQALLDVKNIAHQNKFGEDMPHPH

[17] = tested on: K562; experiment: Antiproliferative activity against human K562 cells after 72 hrs by CellTiter-Glo luminescent cell viability assay; assay type: functional, cell-based; settings: K562, 72 h; how it was run: as §3

Chain of Histone deacetylase 4 (P56524 whole entry): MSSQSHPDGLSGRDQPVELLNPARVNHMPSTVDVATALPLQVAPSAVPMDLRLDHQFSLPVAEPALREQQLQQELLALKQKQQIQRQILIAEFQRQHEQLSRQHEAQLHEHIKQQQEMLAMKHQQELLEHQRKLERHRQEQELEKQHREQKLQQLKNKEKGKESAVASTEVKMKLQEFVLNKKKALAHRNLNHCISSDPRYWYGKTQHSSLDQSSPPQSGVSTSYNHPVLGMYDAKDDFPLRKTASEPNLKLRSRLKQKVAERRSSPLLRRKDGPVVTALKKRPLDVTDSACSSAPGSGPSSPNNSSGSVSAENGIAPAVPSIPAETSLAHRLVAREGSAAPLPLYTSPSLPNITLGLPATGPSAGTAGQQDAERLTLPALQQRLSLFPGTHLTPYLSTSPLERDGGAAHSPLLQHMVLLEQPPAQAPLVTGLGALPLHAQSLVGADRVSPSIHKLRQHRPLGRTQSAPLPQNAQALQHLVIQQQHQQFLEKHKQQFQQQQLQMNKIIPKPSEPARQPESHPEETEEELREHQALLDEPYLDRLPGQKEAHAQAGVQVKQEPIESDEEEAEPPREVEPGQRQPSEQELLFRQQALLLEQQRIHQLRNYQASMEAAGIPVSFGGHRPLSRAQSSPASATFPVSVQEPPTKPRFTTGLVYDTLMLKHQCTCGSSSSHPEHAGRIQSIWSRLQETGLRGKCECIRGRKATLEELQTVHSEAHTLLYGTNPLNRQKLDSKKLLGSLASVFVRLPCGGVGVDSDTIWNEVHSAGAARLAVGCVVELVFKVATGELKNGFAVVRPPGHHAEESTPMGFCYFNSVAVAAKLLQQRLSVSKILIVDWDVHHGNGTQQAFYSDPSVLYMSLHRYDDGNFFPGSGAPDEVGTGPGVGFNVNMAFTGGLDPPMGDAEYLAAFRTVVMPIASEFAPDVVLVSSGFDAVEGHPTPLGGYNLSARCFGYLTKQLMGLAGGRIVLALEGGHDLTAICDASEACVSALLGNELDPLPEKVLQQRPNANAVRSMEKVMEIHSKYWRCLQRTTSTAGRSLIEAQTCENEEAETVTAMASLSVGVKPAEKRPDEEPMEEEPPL
Chain of Histone deacetylase 3 (O15379 whole entry): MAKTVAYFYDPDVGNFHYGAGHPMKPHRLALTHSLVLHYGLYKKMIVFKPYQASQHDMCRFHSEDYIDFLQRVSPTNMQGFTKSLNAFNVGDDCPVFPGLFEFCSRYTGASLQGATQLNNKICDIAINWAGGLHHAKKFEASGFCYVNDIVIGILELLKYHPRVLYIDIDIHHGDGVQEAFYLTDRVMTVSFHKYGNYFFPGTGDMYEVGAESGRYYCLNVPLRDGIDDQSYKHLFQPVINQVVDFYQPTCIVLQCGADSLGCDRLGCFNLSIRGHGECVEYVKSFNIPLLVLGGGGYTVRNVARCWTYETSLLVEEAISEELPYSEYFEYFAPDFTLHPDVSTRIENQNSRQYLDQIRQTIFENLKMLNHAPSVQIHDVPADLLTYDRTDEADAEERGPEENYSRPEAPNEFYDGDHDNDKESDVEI
Chain of Histone deacetylase 1 (Q13547 whole entry, canonical isoform): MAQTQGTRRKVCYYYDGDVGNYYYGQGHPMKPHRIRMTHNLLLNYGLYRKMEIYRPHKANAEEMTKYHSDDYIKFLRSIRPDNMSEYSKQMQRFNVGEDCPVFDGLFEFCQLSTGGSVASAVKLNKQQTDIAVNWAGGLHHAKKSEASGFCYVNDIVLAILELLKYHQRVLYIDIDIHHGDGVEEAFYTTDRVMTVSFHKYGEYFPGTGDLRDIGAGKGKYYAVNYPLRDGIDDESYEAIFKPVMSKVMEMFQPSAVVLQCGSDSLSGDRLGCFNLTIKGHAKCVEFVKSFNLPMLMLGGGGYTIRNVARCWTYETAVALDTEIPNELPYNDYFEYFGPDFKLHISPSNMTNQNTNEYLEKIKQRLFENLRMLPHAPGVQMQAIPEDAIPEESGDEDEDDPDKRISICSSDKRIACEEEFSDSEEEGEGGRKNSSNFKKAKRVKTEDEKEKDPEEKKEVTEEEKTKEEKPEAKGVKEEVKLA

clearance [1]: 5.88 L/h/kg
IC50 [2]: 0.121 µM
IC50 [3]: 0.0938 µM
Vd [4]: 8.9 L/kg
IC50 [5]: 0.773 µM
Tmax [6]: 15 min
IC50 [7]: 0.0094 µM
IC50 [9]: 0.127 µM
Tmax [11]: 15 min
half-life [13]: 504 min
Cmax [14]: 12.5 µM
inhibition [15]: tde
IC50 [16]: 0.0257 µM
IC50 [17]: 0.399 µM
SMILES: O=C(/C=C/c1ccc2c(c1)C(=O)CC1(CCN(Cc3ccccc3)CC1)O2)NO
Activity [8]: Active
Activity [10]: Active
T/C [12]: 0.3
